Source: ChEMBL document CHEMBL1121893, “N-Aralkyl substitution of 2-amino-5,6- and -6,7-dihydroxy-1,2,3,4-tetrahydronaphthalenes. 1. Cardiac and pressor/depressor activities” (J Med Chem, 1981)
The source made the active and inactive calls. The rule behind the calls is not given here.

Legend:
Canis familiaris [1] = species: Canis familiaris; experiment: Cardioselectivity expressed as change in blood pressure for 100% increase in right ventricular contractile force in dogs; type: functional, Canis lupus familiaris
Summary of the method: (§1)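 Mongrel dogs of either sex, anesthetized with pentobarbital sodium (30 mg/kg iv) and ventilated. Femoral-artery blood pressure, heart rate and right ventricular contractile force were recorded, the force by strain gauge with the muscle stretched to 140% of in situ length. After 30 min equilibration, iv bolus doses in saline with 0.5 mg/mL bisulfite were doubled until contractile force rose 100%. Peak responses were taken.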

Canis familiaris [2] = species: Canis familiaris; experiment: Cardioselectivity expressed as change in blood pressure for 50% increase in right ventricular contractile force in dogs; type: functional, Canis lupus familiaris
Summary of the method: (§2)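 Mongrel dogs of either sex, pentobarbital sodium anaesthesia (30 mg/kg iv, supplemented as needed), ventilated. Femoral arterial BP recorded, drugs given into a forelimb vein as iv boluses in saline with 0.5 mg/mL sodium bisulfite. Right ventricular CF measured by Walton-Brodie strain gauge. Peak response taken per dose, doses raised in 2-fold steps until CF rose 100%. HR and BP changes read at 50% and 100% CF increase. Means ± SEM.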

Canis familiaris [3] = species: Canis familiaris; experiment: Ionotropic selectivity expressed as change in heart rate for 50 percent increase in right ventricular contractile force in dogs; type: functional, Canis lupus familiaris; summary of the method: as §2
Canis familiaris [4] = species: Canis familiaris; experiment: Inotropic potency expressed as 100 percent increase in right ventricular contractile force in dogs; type: functional, Canis lupus familiaris, Heart right ventricle; summary of the method: as §1
Canis familiaris [5] = species: Canis familiaris; experiment: Inotropic potency expressed as 50 percent increase in right ventricular contractile force in dogs; type: functional, Canis lupus familiaris, Heart right ventricle; summary of the method: as §2
Cavia porcellus [6] = species: Cavia porcellus; experiment: (§3) Effective concentration for increasing potency force in guinea pig isolated left atria; type: functional
Summary of the method: (§4)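 Isolated guinea pig left and right atria, field stimulated with 5 ms pulses and allowed to stabilise 60 min with periodic washing. An isoproterenol cumulative concentration-response curve was run first, tissues washed, then a cumulative curve with the test compound. Force was read in both atria and rate in right atria. Intrinsic activity = maximal response ÷ isoproterenol maximum. EC20 was given where EC50 was not reached. Means ± SE.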

Cavia porcellus [7] = species: Cavia porcellus; experiment: (§5) Effective concentration for increasing potency rate in guinea pig isolated right atria; type: functional; summary of the method: as §4
Cavia porcellus [8] = species: Cavia porcellus; experiment: Compound was tested for or relative intrinsic activity in guinea pig isolated atrium left atria; type: functional, Cardiac atrium; summary of the method: as §4
Cavia porcellus [9] = species: Cavia porcellus; experiment: Compound was tested for relative intrinsic activity in guinea pig isolated atrium right atria; type: functional, Cardiac atrium; summary of the method: as §4
Canis familiaris [10] = species: Canis familiaris; experiment: Ionotropic selectivity expressed as change in heart rate for 100 percent increase in right ventricular contractile force in dogs; type: functional, Canis lupus familiaris; summary of the method: as §1
Cavia porcellus [11] = species: Cavia porcellus; experiment: as §3; type: functional; remark: listed apart in the source
Cavia porcellus [12] = species: Cavia porcellus; experiment: Effective concentration for increasing potency in guinea pig isolated right atria; type: functional; summary of the method: as §4
[13] = Percentage increase in contractile force was determined by the effect of DMI (desmethylimipramine, 1 mg/kg, iv) at 50 ug/kg
Cavia porcellus [14] = species: Cavia porcellus; experiment: as §5; type: functional; remark: listed apart in the source
Summary of the method: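 Isolated atria were stabilized 60 min with periodic washing. A cumulative isoproterenol concentration-response curve was run, then washed out. A cumulative curve with the test compound followed. The EC50 was derived, or EC20 where 50% was not reached. Intrinsic activity is the maximal response relative to isoproterenol maximum.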

Canis familiaris [15] = species: Canis familiaris; experiment: Cardioselectivity expressed as change in blood pressure for 100% increase in right ventricular contractile force in dogs; CF(100) levels not obtained; type: functional, organism-based; details: Canis lupus familiaris; summary of the method: as §2
Canis familiaris [16] = species: Canis familiaris; experiment: Ionotropic selectivity expressed as change in heart rate for 100 percent increase in right ventricular contractile force in dogs; CF(100) levels not obtained; type: functional, organism-based; details: Canis lupus familiaris; summary of the method: as §2
Canis familiaris [17] = species: Canis familiaris; experiment: Inotropic potency expressed as 100 percent increase in right ventricular contractile force in dogs; CF(100) levels not obtained; type: functional, organism-based; details: Canis lupus familiaris; Heart right ventricle; summary of the method: as §2
Canis familiaris [18] = species: Canis familiaris; experiment: Inotropic potency expressed as 100 percent increase in right ventricular contractile force in dogs; CF(100) levels not obtained; CF(100) levels not obtained; type: functional, organism-based; details: Canis lupus familiaris; Heart right ventricle; summary of the method: as §2
Canis familiaris [19] = species: Canis familiaris; experiment: Cardioselectivity expressed as change in blood pressure for 100% increase in right ventricular contractile force in dogs; CF(100) level not obtained; type: functional, organism-based; details: Canis lupus familiaris; summary of the method: as §2
Canis familiaris [20] = species: Canis familiaris; experiment: Ionotropic selectivity expressed as change in heart rate for 100 percent increase in right ventricular contractile force in dogs; CF(100) level not obtained; type: functional, organism-based; details: Canis lupus familiaris; summary of the method: as §2
Canis familiaris [21] = species: Canis familiaris; experiment: Inotropic potency expressed as 100 percent increase in right ventricular contractile force in dogs; CF(100) level not obtained; type: functional, organism-based; details: Canis lupus familiaris; Heart right ventricle; summary of the method: as §2

Structure (SMILES)	BP (Canis familiaris [1]) [mmHg]	BP (Canis familiaris [2]) [mmHg]	HR (Canis familiaris [3]) [beats min-1]	Potency (Canis familiaris [4]) [nM/kg]	Potency (Canis familiaris [5]) [nM/kg]	EC50 (Cavia porcellus [6]) [µM]	EC50 (Cavia porcellus [7]) [µM]	RIA (Cavia porcellus [8])	RIA (Cavia porcellus [9])	HR (Canis familiaris [10]) [beats min-1]	also measured
CC(Cc1ccc(O)c(O)c1)NC1CCc2c(ccc(O)c2O)C1 (centres undefined)	-54	-42	26	20.1	7.2	0.25	0.16	1.02	0.87	40	–
CC(CCc1ccc(O)cc1)NC1CCc2cc(O)c(O)cc2C1 (centres undefined)	60	13	-3	410	140	–	–	0.38	0.15	19	EC20 (Cavia porcellus [11]): 2.7 µM; EC20 (Cavia porcellus [12]): > 110 µM
NC1CCc2cc(O)c(O)cc2C1 (centres undefined)	61	29	-12	457	173	2.5	33	1.06	0.61	21	Increase [13]: 5%
CC(CCc1ccc(O)cc1)NC1CCc2c(ccc(O)c2O)C1 (centres undefined)	-61	-51	20	196	27.7	0.73	1.8	1.11	0.78	41	–
CC(CCc1ccc(O)c(O)c1)NC1CCc2cc(O)c(O)cc2C1 (centres undefined)	-11	-36	20	109	24.6	–	1.2	–	0.35	45	–
CC(Cc1ccc(O)c(O)c1)NC1CCc2cc(O)c(O)cc2C1 (centres undefined)	–	-39	-5	27	11.4	0.28	–	0.95	0.69	4	EC50 (Cavia porcellus [12]): 2.2 µM
Oc1ccc(CCNC2CCc3cc(O)c(O)cc3C2)cc1O (centres undefined)	72	50	11	189	85	1.5	–	0.84	0.67	30	EC50 (Cavia porcellus [12]): 16 µM
Oc1cc2c(cc1O)CC(NC1CCc3cc(O)c(O)cc3C1)CC2 (centres undefined)	84	78	31	2650	961	–	–	0.38	0.08	62	EC20 (Cavia porcellus [11]): 2.4 µM; EC20 (Cavia porcellus [14]): > 110 µM
CC(C)NC1CCc2c(ccc(O)c2O)C1 (centres undefined)	–	-66	20	–	110	21	1.7	1.16	0.55	–	BP (Canis familiaris [15]): CF(100) levels not obtained; HR (Canis familiaris [16]): CF(100) levels not obtained; Potency (Canis familiaris [17]): CF(100) levels not obtained
CC(CCc1ccc(O)cc1)NCCc1ccc(O)c(O)c1 (centres undefined) [DOBUTAMINE]	4	3	3	13.2	4.1	0.15	0.47	1.12	0.9	17	–
NC1CCc2c(ccc(O)c2O)C1 (centres undefined)	–	41	11	–	410	4.4	38	1.05	0.69	–	BP (Canis familiaris [15]): inactive; HR (Canis familiaris [16]): inactive; Potency (Canis familiaris [18]): inactive; Increase [13]: 18%
CC(C)NC1CCc2cc(O)c(O)cc2C1 (centres undefined)	–	46	9	–	1560	49	–	0.78	0.24	–	BP (Canis familiaris [19]): CF(100) level not obtained; HR (Canis familiaris [20]): CF(100) level not obtained; Potency (Canis familiaris [21]): CF(100) level not obtained; EC20 (Cavia porcellus [12]): 200 µM
CC(C)NCC(O)c1ccc(O)c(O)c1 (centres undefined) [ISOPROTERENOL]	-27	-17	13	0.35	0.11	0.0032	0.0062	1	1	35	–
NCCc1ccc(O)c(O)c1 [DOPAMINE]	-5	-15	5	125	58.1	1.7	1.5	1.15	1	12	–
